Reference: ChEMBL document CHEMBL3232839, “Identification of isosilybin a from milk thistle seeds as an agonist of peroxisome proliferator-activated receptor gamma” (J Nat Prod, 2014)
The source made the active and inactive calls. The rule behind the calls is not given here.

What was measured:
[1] = target: T1, Peroxisome proliferator-activated receptor gamma (Homo sapiens) (UniProt P37231); experiment: Agonist activity at human PPAR-gamma expressed in HEK293 cells at 30 uM after 18 hrs by luciferase reporter gene assay relative to control
T1 sequence (whole entry): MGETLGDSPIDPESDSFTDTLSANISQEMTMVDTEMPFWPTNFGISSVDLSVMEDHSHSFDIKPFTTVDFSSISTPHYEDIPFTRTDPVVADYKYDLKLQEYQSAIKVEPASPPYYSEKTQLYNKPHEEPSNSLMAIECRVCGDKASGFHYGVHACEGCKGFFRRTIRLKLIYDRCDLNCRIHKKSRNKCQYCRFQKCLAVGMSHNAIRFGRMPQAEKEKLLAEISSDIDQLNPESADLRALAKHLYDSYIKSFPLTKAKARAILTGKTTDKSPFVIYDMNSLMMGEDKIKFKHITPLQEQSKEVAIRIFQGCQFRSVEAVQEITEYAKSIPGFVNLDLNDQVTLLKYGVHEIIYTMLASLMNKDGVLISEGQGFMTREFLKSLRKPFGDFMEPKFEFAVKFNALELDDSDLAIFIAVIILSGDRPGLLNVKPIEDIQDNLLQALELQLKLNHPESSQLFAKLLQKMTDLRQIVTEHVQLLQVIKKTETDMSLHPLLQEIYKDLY

[2] = target: T1, Peroxisome proliferator-activated receptor gamma (Homo sapiens); experiment: Transactivation of human PPAR-gamma expressed in HEK293 cells after 18 hrs by luciferase reporter gene assay relative to control; assay type: cell-based
In short: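 HEK-293 cells transiently co-transfected by calcium phosphate with full-length human PPARγ expression plasmid (pSG5-PL-hPPAR-gamma1), tk-PPREx3-luc reporter and EGFP internal control. Cells were reseeded and treated for 18 h, with 0.1% DMSO as vehicle. Luciferase was normalized to EGFP fluorescence and expressed as fold induction over vehicle. Means ± SD of three independent experiments, each in quadruplicate.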

[3] = target: T1, Peroxisome proliferator-activated receptor gamma (Homo sapiens); experiment: Reduction of pioglitazone-mediated human PPAR-gamma activation expressed in HEK293 cells after 18 hrs by luciferase reporter gene assay; assay type: cell-based
In short: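 Co-treatment assay in human PPARγ/tk-PPREx3-luc/EGFP-transfected HEK-293 cells. Pioglitazone at varied concentrations was applied with or without 30 μM compound for 18 h, with DMSO vehicle at 0.1%. Luciferase was normalized to EGFP fluorescence and expressed as fold over vehicle. Means ± SD of three independent experiments in quadruplicate.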

[4] = target: T1, Peroxisome proliferator-activated receptor gamma (Homo sapiens); experiment: Agonist activity at human PPAR-gamma expressed in HEK293 cells at 30 uM after 18 hrs by luciferase reporter gene assay in presence of T0070907

Row | SMILES | Activity [1] | other results
1 | COc1cc(C2Oc3c(O)cc([C@H]4Oc5cc(O)cc(O)c5C(=O)[C@@H]4O)cc3C2CO)ccc1O (stereo not given in full) | inactive | –
2 | COc1cc([C@@H]2Oc3ccc([C@H]4Oc5cc(O)cc(O)c5C(=O)[C@@H]4O)cc3O[C@H]2CO)ccc1O | inactive | –
3 | COc1cc([C@H]2Oc3cc([C@H]4Oc5cc(O)cc(O)c5C(=O)[C@@H]4O)ccc3O[C@@H]2CO)ccc1O | inactive | –
4 | O=C1c2c(O)cc(O)cc2O[C@H](c2ccc(O)c(O)c2)[C@H]1O | inactive | –
5 | COc1cc([C@H]2Oc3ccc([C@H]4Oc5cc(O)cc(O)c5C(=O)[C@@H]4O)cc3O[C@@H]2CO)ccc1O | – | Activity [2]: Dose-dependent effect; Activity [3]: Active; fold change (FC) [1]: 2.08; Activity [4]: inactive
6 | COc1cc([C@@H]2[C@H]3CO[C@@]4(O)C(=O)[C@@H]2C=C([C@H]2Oc5cc(O)cc(O)c5C(=O)[C@@H]2O)[C@@H]34)ccc1O | inactive | –
7 | COc1cc([C@@H]2Oc3cc([C@H]4Oc5cc(O)cc(O)c5C(=O)[C@@H]4O)ccc3O[C@H]2CO)ccc1O | inactive | –
